High-throughput results deposited in PubChem by several laboratories.
Hep lipid drop: modulators of hepatic lipid droplet formation; AML12 mouse hepatocytes, oleate lipid droplets, BODIPY imaging; inhibition, % at 6.5 µM; actives 0.4% (n = 240,000); AID 1656;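 active = lipid droplet intensity inhibited by at least 50%, with more than 500 cells counted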
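material = mouse AML12 hepatocyte cell line, fixed after treatment | also added = 100 µM oleic acid challenge | doses = compound at 6.5 µM only | schedule = overnight exposure | technique = Image-based BODIPY and DAPI two-channel analysis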
SR-BI HDL uptake: blocks mouse SR-BI lipid uptake from DiI-HDL. ldlA[mSR-BI] CHO cells, DiI-HDL uptake fluorescence, 3 h. inhibition, % at 12.5 µM. actives 0.96% (n = 320,000);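 active = mean replicate inhibition of at least 70% and a set share of replicates each scoring 70 or more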;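 note: 0% = median of neutral control wells and 100% = median of positive control wells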
NOD2-RIPK2 inh: blocks binding of human NOD2 to RIPK2; actives 0.38% (n = 360,000); CHO BLA complementation NOD2-RIPK2, CCF4 ratio; inhibition, % at 4.98 µM; in the data active = inhibition above about 21%;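 note: 0% = vehicle only and 100% = reference blocker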
SR-BI uptake up: SR-BI HDL lipid transfer activation; actives 0.096% (n = 320,000); CHO ldlA[mSR-BI] cells, DiI-HDL uptake fluorescence, 3 h; 100 = double the neutral-control signal; AID 504775; activation, % at 12.5 µM;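 active = mean replicate activation of at least 60% and every replicate at or above 60%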;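 note: 0% = median plate neutral-control signal and 100% = twice that signal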
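Material: SR-BI-overexpressing, LDLR-lacking CHO cells; schedule: compound exposure 3 h, 37 °C; reagent: DiI-labelled HDL at 10 µg/mL final; technique: bottom-read fluorescence, 550/595 nm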
TLR4 MyD88 comp: inhibitors of human TLR4-MyD88 binding; actives 0.18% (n = 200,000); O00206+Q99836; AID 861; inhibition, % at 8.4 µM; HeLa CL3-4 TLR4/MyD88 BLA complementation, FRET ratio; in the data active = inhibition above about 25%;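 note: 0% = vehicle and 100% = reference inhibitor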
TLR9-MyD88 inh: inhibitors of human TLR9-MyD88 binding. inhibition, % at 4.98 µM. actives 0.21% (n = 340,000). AID 504734. CHO BLA complementation TLR9-MyD88, CCF4 FRET ratio;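 active = inhibition above the mean over all tested compounds plus 3 SD, cut at about 21% in these data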;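 note: 0% = DMSO only wells and 100% = clavulanate BLA inhibitor control wells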
TLR4 MyD88 cnf: TLR4-MyD88 interaction inhibition confirmed; shares compounds with TLR4 MyD88 comp; HeLa CL3-4 BLA complementation, CCF4 FRET ratio; inhibition, % at 8.4 µM; actives 50% (n = 350); AID 941;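 active = mean inhibition across three repeat runs above about 25% carried over from the earlier screen, limit read from the data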;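 note: plate controls were DMSO only for no effect and clavulanic acid blocking BLA at full dose for full effect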
BLA inhibitor ct: beta-lactamase inhibition flagged in TLR4-MyD88 counter-screen; shares compounds with TLR4 MyD88 comp; inhibition, % at 8.4 µM; AID 1237; HeLa BLA reporter, CCF4 FRET ratio; actives 63% (n = 350);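 active = mean inhibition over three repeats above about 26% taken from the earlier screen, limit read from the data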;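 note: HeLa cells stably expressing beta-lactamase reporter as counterscreen for TLR4-MyD88 inhibitors; 0% = DMSO and 100% = clavulanic acid full inhibition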
Numbers without * were called inactive; . = no result shown. In the library only some 1.6% were active in any assay of this set; here they are far more common.

SMILES	Hep lipid drop	SR-BI HDL uptake	NOD2-RIPK2 inh	SR-BI uptake up	TLR4 MyD88 comp	TLR9-MyD88 inh	TLR4 MyD88 cnf	BLA inhibitor ct
CC1(C)CC(=O)C(C(C2=C(O)CC(C)(C)CC2=O)c2cccs2)C(=O)C1 (stereo unspecified)	.	-29	-1	29	25*	-1	2	-11
Cc1ccc(C(=O)NCc2ccc3c(c2)OCO3)c(Cl)c1	.	.	-8	.	.	-2	.	.
COc1cc2c3nnc(-c4ccccc4)c-3cn(Cc3ccccc3F)c2cc1OC	-31	.	.	.	33*	.	4	31*
COCCn1c(-c2ccc(-c3ccc([N+](=O)[O-])cc3Br)o2)nc2c1c(=O)[nH]c(=O)n2CC(C)C	2	2	15	-2	44*	-2	30*	59*
CCOc1cc(C(=O)Nc2cc(F)ccc2C)ccc1OCC(=O)N1CCOCC1	.	56	-5	-56	.	6	.	.
CC1CC(=O)c2c(cc3c(-c4c(O)cc(O)c5c(O)c6c(cc45)OC(C)CC6=O)c(O)cc(O)c3c2O)O1 (stereo unspecified)	20	117*	23*	-117	42*	18	44*	65*
COc1cccc(CC(=O)Nc2nccs2)c1	.	-28	1	28	26*	-2	-6	6
Cc1ccc(S(=O)(=O)N2C[C@H]3[C@H]4C(=O)N(c5ccccc5)C(=O)[C@H]4C[C@H](OC(=O)Nc4cccs4)[C@@]3(O)C2)cc1	.	.	-7	.	.	-4	.	.
CC(C)Oc1ccc(N2CC(C(=O)NC3=NCCS3)CC2=O)cc1 (stereo unspecified)	-23	-11	-3	11	2	4	.	.
c1ccc(-c2cn3nc(-c4ccccc4)c(-c4ccccc4)nc3n2)cc1	.	31	3	-31	52*	1	43*	73*
COc1ccccc1NS(=O)(=O)c1cc([N+](=O)[O-])ccc1N/N=C/c1c(C)[nH]c2ccccc12	-21	22	17	-22	36*	11	22	45*
O=C(NCc1ccccc1)c1cc(C2COCCN2C(=O)C/C=C/c2ccccc2)on1 (stereo unspecified)	.	.	-14	.	.	.	.	.
COc1ccc(OC)c(/C=C/C(=O)Nc2cccc(S(=O)(=O)NC3=NCCCCC3)c2)c1	.	65	3	-65	.	2	.	.
CCOc1ccc(S(=O)(=O)N2CCOCC2)cc1NC(=O)CSC(=S)N1CCCC1	.	-13	-4	13	.	6	.	.
C(=C\n1nnc2ccccc21)/c1ccccn1	.	-4	-11	4	.	-3	.	.
C/C(=N/NC(=O)CNc1ccc(Cl)cc1C)c1ccc(C)cc1	-3	23	-7	-23	16	2	.	.
COc1ccc(C2C=C(c3ccccc3)Nc3nc(NC(C)=O)nn32)cc1 (stereo unspecified)	10	.	.	.	36*	.	31*	56*
COc1ccc([C@H]2/C=C\CN(Cc3ccc(N(C)C)cc3)[C@@H](C)C(=O)N2Cc2ccc(F)cc2)cc1	.	1	-4	-1	.	-1	.	.
C=CCn1c(SC(C)C#N)nc2sc(CC)cc2c1=O (stereo unspecified)	3	4	-11	-4	0	-1	.	.
NC(=O)c1sc2nc(-c3ccccc3)ccc2c1N	4	3	-4	-3	.	5	.	.
COC(=O)Nc1sc2c(c1C(N)=O)CCCCCC2	43	11	-4	-11	26*	2	-12	-8
Oc1sc(C=Nc2ccccc2)c2ccccc12	10	30	-4	-30	27*	14	19	39*
COc1ccc(OC)c(S(=O)(=O)N/N=C\c2c[nH]c3ccccc23)c1	0	-9	-8	9	.	-20	.	.
O=c1cc(-c2c(F)c(F)c(F)c(F)c2F)oc2c(F)c(F)c(F)c(F)c12	18	.	.	.	42*	.	38*	15
CCCn1c(=O)[nH]c(=O)c2c1nc(-c1ccccc1OC(F)F)n2CCOC	.	-21	-9	21	26*	-1	2	-3
SMILES	Hep lipid drop	SR-BI HDL uptake	NOD2-RIPK2 inh	SR-BI uptake up	TLR4 MyD88 comp	TLR9-MyD88 inh	TLR4 MyD88 cnf	BLA inhibitor ct
CC(C)C(=O)Nc1cccc(-c2nc3ccccc3o2)c1	-2	10	3	-10	26*	-11	-4	-5
CCOC(=O)c1cc(CC)sc1NC(=O)c1cc(OCC)c(OCC)c(OCC)c1	.	58	5	-58	-8	-9	.	.
COc1ccc(Cc2[nH]n3c(=O)c(Cl)c(C)nc3c2-c2ccccc2)cc1	-2	10	-12	-10	14	-12	.	.
CCSc1nnc(-c2sc3nnc(-c4ccccc4)c(-c4ccccc4)c3c2N)o1	.	64	11	-64	40*	3	47*	80*
CCOc1ccc(C2C=C(c3ccc(F)cc3)Nc3ncnn32)cc1 (stereo unspecified)	-22	31	7	-31	26*	7	24	53*
COc1cc2c(cc1NC(=O)c1cccnc1)oc1ccccc12	11	.	0	.	-8	2	.	.
CCOc1ccc(S(=O)(=O)N2CCCCC2)cc1NC(=O)Cc1cccs1	.	-3	-7	3	.	-2	.	.
CCOC(=O)c1c(C)nc2c(C#N)cnn2c1C	4	-1	-4	1	25*	-8	-4	14
CC(=O)Nc1ccc(-c2c(C)cc3oc(=O)cc(-c4ccccc4)c3c2C)cc1	.	67	12	-67	.	3	.	.
CCOc1ccc(C=NNC(=O)c2cccc3ccccc23)cc1OCC	.	27	4	-27	.	-4	.	.
COc1ccc(-c2ccc3c(N)c(C(=O)c4ccc(OC)c(OC)c4)sc3n2)cc1	17	15	18	-15	27*	9	23	45*
CC1CCN(C(=O)CSCC(=O)Nc2nc(-c3cccs3)cs2)CC1	47	7	0	-7	4	9	.	.
CCOc1ccc(C2C=C(c3ccccc3)Nc3ncnn32)cc1 (stereo unspecified)	.	.	.	.	27*	.	24	41*
O=C(CSc1nnc(CNc2cccc(C(F)(F)F)c2)n1Cc1ccco1)NCc1ccco1	-4	-3	-8	3	26*	-1	1	4
Cc1[nH]n(-c2ccccc2)c(=O)c1C(=O)Nc1ccccc1	-3	7	-5	-7	.	-13	.	.
Nc1cc(-c2ccccc2)nn1Cc1ccc(Cl)cc1	.	5	2	-5	28*	-11	3	2
